pIC50: −log10 of the molar value. The source made the active and inactive calls. The calls are words filed in the database; no cut-off is given here.
Columns and labels:
Calf thymus DNA [1] = assay: Binding affinity to calf thymus DNA in Tris-HCl buffer at pH 7.0 assessed as minimal change in viscosity incubated for 30 mins by Ostwald viscometer analysis; type: nucleic-acid assay; conditions: Bos taurus
In short: (§1)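 Ostwald viscometer at 23.0 ± 1 °C. CT DNA held at 300 μM/bp in 10 mM Tris-HCl pH 7.0 with ligand or ethidium at 0–26 μM, incubated 30 min before timing flow. (η/η0)^1/3 plotted against [ligand]/[DNA]; three replicates, SD shown.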

[2] = Displacement of Ethidium bromide from G6 (5'-GGGGGG-3') hairpin DNA (unknown origin)/EtBr complex assessed as decrease in initial absorbance of DNA by crystal violet staining based analysis
[3] = Displacement of Ethidium bromide from NFAT1 (5-GAAAAA-3') hairpin DNA (unknown origin)/EtBr complex assessed as binding constant by crystal violet staining based analysis
AT rich DNA [4] = assay: Displacement of Ethidium bromide from AT3 (5'-ATATAT-3') hairpin DNA (unknown origin)/EtBr complex assessed as decrease in initial absorbance of DNA by crystal violet staining based analysis; type: nucleic-acid assay
[5] = Displacement of Ethidium bromide from STAT6 (5'-TCCTAG-3') hairpin DNA (unknown origin)/EtBr complex assessed as decrease in initial absorbance of DNA by crystal violet staining based analysis
[6] = Displacement of Ethidium bromide from NFAT1 (5-GAAAAA-3') hairpin DNA (unknown origin)/EtBr complex assessed as decrease in initial absorbance of DNA by crystal violet staining based analysis
[7] = Displacement of Ethidium bromide from STAT6 (5'-TCCTAG-3') hairpin DNA (unknown origin)/EtBr complex assessed as binding constant by crystal violet staining based analysis
[8] = Displacement of Ethidium bromide from cMyc (5'-CACGTG-3') hairpin DNA (unknown origin)/EtBr complex assessed as binding constant by crystal violet staining based analysis
[9] = Displacement of Ethidium bromide from DDD (5-CGAATT-3') hairpin DNA (unknown origin)/EtBr complex assessed as decrease in initial absorbance of DNA by crystal violet staining based analysis
Calf thymus DNA [10] = assay: Binding affinity to calf thymus DNA in Tris-HCl buffer at pH 7.0 assessed as rigidification of DNA from intercalation of drug incubated for 30 mins by Ostwald viscometer analysis; type: nucleic-acid assay; conditions: Bos taurus; in short: as §1
AT rich DNA [11] = assay: Displacement of Ethidium bromide from AT3 (5'-ATATAT-3') hairpin DNA (unknown origin)/EtBr complex assessed as binding constant by crystal violet staining based analysis; type: nucleic-acid assay
[12] = Binding affinity to DDD (5-CGAATT-3') hairpin DNA (unknown origin) assessed as binding constant by isothermal titration calorimetry
Calf thymus DNA [13] = assay: Binding affinity to calf thymus DNA assessed as change in melting temperature by UV thermal denaturation assay; type: nucleic-acid assay; conditions: Bos taurus
In short: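 CT DNA in 10 mM Tris-HCl pH 7.0 at a DNA:ligand ratio of 30:1, in 1 cm quartz cuvettes. Absorbance read every 2 °C from 25 to 95 °C, heating at 1 °C/min. Tm taken from first-derivative plots.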

[14] = Displacement of Ethidium bromide from cMyc (5'-CACGTG-3') hairpin DNA (unknown origin)/EtBr complex assessed as decrease in initial absorbance of DNA by crystal violet staining based analysis
Calf thymus DNA [15] = assay: Binding affinity to calf thymus DNA in Tris-HCl buffer at pH 7.0 assessed as lengthening of DNA from intercalation of drug incubated for 30 mins by Ostwald viscometer analysis; type: nucleic-acid assay; conditions: Bos taurus; in short: as §1
Calf thymus DNA [16] = assay: Binding affinity to calf thymus DNA assessed as bathochromic shift by UV spectroscopic analysis; type: nucleic-acid assay; conditions: Bos taurus
In short: (§2)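 UV titration in 10 mM Tris-HCl pH 7.0 with ligand fixed at 5.0 μM and CT DNA:ligand ratios of 0:1, 1:1, 2:1, 5:1, 10:1 and 30:1.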

DNA [17] = assay: Binding affinity to pUC-19 plasmid DNA (unknown origin) assessed as DNA cleavage incubated for 30 mins in presence of BamHI restriction enzyme by ethidium bromide staining based agarose gel electrophoresis analysis; type: nucleic-acid assay
In short: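 pUC-19 linearized with AlwNI (37 °C, 30 min), enzyme heat-killed at 80 °C for 20 min, then incubated with varying ligand concentrations. BamHI digestion for 30 min at 37 °C. Run on 1% agarose containing ethidium bromide, 120 V for 40 min; visualized by UV transillumination.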

Calf thymus DNA [18] = assay: Binding affinity to calf thymus DNA assessed as hypochromic shift by UV spectroscopic analysis; type: nucleic-acid assay; conditions: Bos taurus; in short: as §2
[19] = Binding affinity to DDD hairpin DNA (unknown origin) assessed as binding constant at 100 uM by ITC analysis
In short: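 Isothermal titration calorimetry of DDD hairpin (10 μM in cell) titrated with ligand (100 μM in syringe), 10 mM Tris-HCl pH 7.0, 30 °C; 25 injections of 10 μL. Heats of dilution subtracted; single-site binding model fitted; K averaged from triplicate experiments.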

[20] = Displacement of Ethidium bromide from G5C5 (5'-AAAGGGGG-CCCCCTTT-3') DNA (unknown origin)/EtBr complex assessed as decrease in initial absorbance of DNA by crystal violet staining based analysis
DNA [21] = assay: Displacement of Ethidium bromide from A5T5 (5'-GGGAAAAATTTTTCCCCC-3') DNA (unknown origin)/EtBr complex assessed as decrease in initial absorbance of DNA by crystal violet staining based analysis; type: nucleic-acid assay
DNA [22] = assay: Displacement of Ethidium bromide from (AT)5 (5'-GGGATATA-TATATCCC-3') DNA (unknown origin)/EtBr complex assessed as decrease in initial absorbance of DNA by crystal violet staining based analysis; type: nucleic-acid assay
Calf thymus DNA [23] = assay: Binding affinity to calf thymus DNA in Tris-HCl buffer at pH 7.0 assessed as change in enthalpy at 100 uM by isothermal titration […] analysis; type: nucleic-acid assay; conditions: Bos taurus
In short: (§3)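 ITC of CT DNA (100 μM/bp in cell) titrated with ligand (100 μM in syringe), 10 mM Tris-HCl pH 7.0; 25 injections of 10 μL at 30 °C, or for one ligand 50 injections of 5 μL at 27 °C. Buffer-into-DNA heats subtracted; single-site model gives K, N, ΔH and ΔS.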

Calf thymus DNA [24] = assay: Binding affinity to calf thymus DNA in Tris-HCl buffer at pH 7.0 assessed as differential groove occupancy at 100 uM by ITC analysis; type: nucleic-acid assay; conditions: Bos taurus; in short: as §3
Calf thymus DNA [25] = assay: Binding affinity to calf thymus DNA in Tris-HCl buffer at pH 5.0 assessed as dye aggregation in the DNA groove at 310nm at 1 mM incubated for 5 mins by UV spectra analysis; type: nucleic-acid assay; conditions: Bos taurus
In short: (§4)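 CT DNA (80 μM/bp) in 10 mM Tris-HCl pH 5.0 received small aliquots of ligand from a 1 mM stock; incubated 5 min at 20 °C. CD (average of three scans) and UV spectra recorded 215–350 nm in 0.5 nm increments under identical conditions.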

Calf thymus DNA [26] = assay: Binding affinity to calf thymus DNA in Tris-HCl buffer at pH 7.0 assessed as change in entropy at 100 uM by isothermal titration […] analysis; type: nucleic-acid assay; conditions: Bos taurus; in short: as §3
Calf thymus DNA [27] = assay: Binding affinity to calf thymus DNA in Tris-HCl buffer at pH 7.0 assessed as decrease in viscosity incubated for 30 mins by Ostwald viscometer analysis; type: nucleic-acid assay; conditions: Bos taurus; in short: as §1
Calf thymus DNA [28] = assay: Binding affinity to calf thymus DNA in Tris-HCl buffer at pH 5.0 assessed as dye aggregation in the DNA groove at 337nm at 1 mM incubated for 5 mins by UV spectra analysis; type: nucleic-acid assay; conditions: Bos taurus; in short: as §4
Calf thymus DNA [29] = assay: Ratio of Kapp for displacement of ethidium bromide from calf thymus DNA/EtBr complex to Kapp for displacement of ethidium bromide from calf thymus DNA/EtBr in presence of methyl green; type: nucleic-acid assay; conditions: Bos taurus
In short: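 Fluorescence titration of CT DNA (1.0 μM/bp) plus ethidium (0.5 μM), with or without netropsin or methyl green (0.5 μM each), against increasing ligand in 10 mM Tris-HCl pH 7.0. Excitation 520 nm, emission 590 nm, read after 3 min equilibration. C50 is the concentration giving 50% fluorescence loss; Kapp = 9.5×10^6 M⁻¹ × C_ethidium/C50.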

[30] = Binding affinity to DDD hairpin DNA (unknown origin) in Tris-HCl buffer at pH 5.0 assessed as negative induced CD bands formation at 310nm at 1 mM incubated for 5 mins by CD spectra analysis
In short: (§5)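 Ligand (1 mM stock) added in small aliquots to DDD hairpin (8.8 μM) in 10 mM Tris-HCl pH 5.0; mixed by inversion and incubated 5 min at 20 °C. CD recorded 215–350 nm in 0.5 nm steps as the average of three scans.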

[31] = Binding affinity to DDD hairpin DNA (unknown origin) in Tris-HCl buffer at pH 5.0 assessed as negligible changes in helicity band formation at 245nm at 1 mM incubated for 5 mins by CD spectra analysis; in short: as §5
[32] = Binding affinity to DDD hairpin DNA (unknown origin) in Tris-HCl buffer at pH 5.0 assessed as reduction in base stacking band formation at 280nm at 1 mM incubated for 5 mins by CD spectra analysis; in short: as §5

SMILES	C50 [2] [µM]	K [3]	C50 (AT rich DNA [4]) [µM]	C50 [5] [µM]	C50 [6] [µM]	K [7]	K [8] [M⁻¹]	C50 [9] [µM]	K (AT rich DNA [11])	K [12]	ΔTm (Calf thymus DNA [13]) [°C]	C50 [14] [µM]	Activity (Calf thymus DNA [16])	Activity (Calf thymus DNA [18])	K [19]	C50 [20] [µM]	C50 (DNA [21]) [µM]	C50 (DNA [22]) [µM]	further results
CN(C)c1ccc(C(=C2C=CC(=[N+](C)C)C=C2)c2ccccc2-c2ccccc2-c2ccccc2C(=C2C=CC(=[N+](C)C)C=C2)c2ccc(N(C)C)cc2)cc1	0.51	1.14 10^5/M	1.11	0.56	0.69	1.8 10^5/M	114000	0.54	0.32 10^5/M	21.1 10^5/M	3.6	0.57	Active	Active	21.1 10^5/M				Activity (Calf thymus DNA [1]): Dose-Dependent Effect; Activity (Calf thymus DNA [10]): Active; Activity (Calf thymus DNA [15]): Active; pIC50 (DNA [17]): 4.17
CN(C)c1ccc(C(=C2C=CC(=[N+](C)C)C=C2)c2ccc(N(C)C)c(-c3ccccc3)c2)cc1-c1ccccc1											1.6				0.3 10^5/M	2.09	1.83	1.81	
CN(C)c1ccc(C(=C2C=CC(=[N+](C)C)C=C2)c2ccc(OCc3ccccc3COc3ccc(C(=C4C=CC(=[N+](C)C)C=C4)c4ccc(N(C)C)cc4)cc3)cc2)cc1	1	29.1 10^5/M	2.08	1.09	2.64	1.32 10^5/M	5.06e+06	1.57	1.3 10^5/M	20.5 10^5/M	0.9	1.56	Active	Active	20.5 10^5/M				deltaH (Calf thymus DNA [23]): -44.7 kcal/mol; Activity (Calf thymus DNA [24]): Active; Activity (Calf thymus DNA [25]): Active; deltaS (Calf thymus DNA [26]): -0.12 kcal/mol; Activity (Calf thymus DNA [27]): Dose-Dependent Effect; Activity (Calf thymus DNA [28]): Active
CC1=CC(=[N+](C)C)C=CC1=C(c1ccc(N(C)C)cc1C)c1ccc(N(C)C)cc1C											2.6				1.2 10^5/M	7.21	2.4	2.3	
CN(C)c1ccc(C(=C2C=CC(=[N+](C)C)C=C2)c2ccc(C#Cc3cc4c(cc3C#Cc3ccc(C(=C5C=CC(=[N+](C)C)C=C5)c5ccc(N(C)C)cc5)cc3)OCO4)cc2)cc1	1.32		1.52	1.91	2.22			1.27			2.6	1.95			0.5 10^5/M				
CN(C)c1ccc(C(=C2C=CC(=[N+](C)C)C(c3ccccc3)=C2)c2ccc(N(C)C)c(-c3ccccc3)c2)cc1-c1ccccc1											2.2				48.7 10^5/M	3.36	3.13	2.71	
CN(C)c1ccc(C(=C2C=CC(=[N+](C)C)C=C2)c2ccc3cc(N(C)C)ccc3c2)cc1											4.6				3.1 10^5/M	0.88	0.52	0.32	
CN(C)c1ccc(C(=C2C=CC(=[N+](C)C)C=C2)c2ccc(N(C)C)c(-c3ccccc3)c2)cc1											6.2				96.4 10^5/M	2.99	2.61	2.75	Ratio (Calf thymus DNA [29]): 2.3
CN(C)c1ccc(C(=C2C=CC(=[N+](C)C)C=C2)c2ccc(-c3cc4c(cc3-c3ccc(C(=C5C=CC(=[N+](C)C)C=C5)c5ccc(N(C)C)cc5)cc3)OCO4)cc2)cc1	1.25		1.36	1.32	1.23			1.47			2.6	1.42			2.4 10^5/M				
CN(C)c1ccc(C(=C2C=CC(=[N+](C)C)C=C2)c2ccc(/C=C/c3cc4c(cc3/C=C/c3ccc(C(=C5C=CC(=[N+](C)C)C=C5)c5ccc(N(C)C)cc5)cc3)OCO4)cc2)cc1	1.1	49.8 10^5/M	1.21	1.12	1.27	2.22 10^5/M	32000	0.78	5.79 10^5/M	7.54 10^5/M	3.3	1.8	Active	Active	7.5 10^5/M				deltaH (Calf thymus DNA [23]): 85.8 kcal/mol; Activity [30]: Active; Activity [31]: Active; Activity (Calf thymus DNA [24]): Active; Ratio (Calf thymus DNA [29]): > 8; deltaS (Calf thymus DNA [26]): 0.316 kcal/mol; Activity (Calf thymus DNA [27]): Dose-Dependent Effect; pIC50 (DNA [17]): 5.27; Activity [32]: Active
